ChEMBL document CHEMBL1777788, “Synthesis and in vitro antimicrobial activities of new (cyano-NNO-azoxy)pyrazole derivatives” (2011)
≈ marks a conversion by molar mass, not a printed value.

Assays:
Candida albicans [1] = experiment: Antimicrobial activity against Candida albicans isolate 41 after 48 hrs by microdilution broth method; assay type: functional; details: isolate 41, 48 h
How it was run: (§1)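 Yeasts were grown overnight on Sabouraud dextrose agar at 35°C, suspended in water, and adjusted at 530 nm to McFarland 0.5 (approximately 1-5 x 10^6 CFU/ml). They were then diluted 1:100 and 1:20 in RPMI 1640 with 0.165 M MOPS and 2% glucose. Compound in DMSO was tested at ten concentrations, 0.25–256 mg/L, with incubation at 35°C. At 48 h, MIC was read spectrophotometrically as 50% turbidity reduction versus growth control.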

Candida parapsilosis [2] = experiment: Antimicrobial activity against Candida parapsilosis ATCC 22019 after 48 hrs by microdilution broth method; assay type: functional; details: Lodderomyces parapsilosis, ATCC 22019, 48 h; how it was run: as §1
Candida tropicalis [3] = experiment: Antimicrobial activity against Candida tropicalis isolate 22 after 48 hrs by microdilution broth method; assay type: functional; details: isolate 22, 48 h; how it was run: as §1
Candida tropicalis [4] = experiment: Antimicrobial activity against Candida tropicalis isolate 11 after 48 hrs by microdilution broth method; assay type: functional; details: isolate 11, 48 h; how it was run: as §1
Candida parapsilosis [5] = experiment: Antimicrobial activity against Candida parapsilosis isolate 26 after 48 hrs by microdilution broth method; assay type: functional; details: Lodderomyces parapsilosis, isolate 26, 48 h; how it was run: as §1
Candida albicans [6] = experiment: Antimicrobial activity against Candida albicans isolate 48 after 48 hrs by microdilution broth method; assay type: functional; details: isolate 48, 48 h; how it was run: as §1
Pichia kudriavzevii [7] = experiment: Antimicrobial activity against Candida krusei ATCC 6258 after 48 hrs by microdilution broth method; assay type: functional; details: ATCC 6258, 48 h
Nakaseomyces glabratus [8] = experiment: Antimicrobial activity against Candida glabrata isolate 46 after 48 hrs by microdilution broth method; assay type: functional; how it was run: as §1
Candida tropicalis [9] = experiment: Antimicrobial activity against Candida tropicalis isolate 33 after 48 hrs by microdilution broth method; assay type: functional; details: isolate 33, 48 h; how it was run: as §1
Proteus mirabilis = experiment: Antimicrobial activity against Proteus mirabilis isolate after 24 hrs by microdilution broth method
Candida albicans [10] = experiment: Antimicrobial activity against Candida albicans isolate 31 after 48 hrs by microdilution broth method; assay type: functional; details: isolate 31, 48 h; how it was run: as §1
Staphylococcus aureus [11] = experiment: Antimicrobial activity against methicillin-susceptible Staphylococcus aureus isolate after 24 hrs by microdilution broth method
Candida albicans [12] = experiment: Antimicrobial activity against Candida albicans isolate 47 after 48 hrs by microdilution broth method; assay type: functional; details: isolate 47, 48 h; how it was run: as §1
Pichia kudriavzevii [13] = experiment: Antimicrobial activity against Candida krusei isolate 31 after 48 hrs by microdilution broth method; assay type: functional; details: isolate 31, 48 h; how it was run: as §1
Staphylococcus aureus [14] = experiment: Antimicrobial activity against methicillin-resistant Staphylococcus aureus isolate after 24 hrs by microdilution broth method
[15] = test system: Cryptococcus deneoformans; experiment: Antimicrobial activity against Cryptococcus neoformans var. neoformans isolate 25 after 48 hrs by microdilution broth method; assay type: functional; details: isolate 25, 48 h; how it was run: as §1
Pseudomonas aeruginosa [16] = experiment: Antimicrobial activity against Pseudomonas aeruginosa isolate 1 after 24 hrs by microdilution broth method; details: isolate 1, 24 h
Nakaseomyces glabratus [17] = experiment: Antimicrobial activity against Candida glabrata isolate 30 after 48 hrs by microdilution broth method; assay type: functional; how it was run: as §1
Nakaseomyces glabratus [18] = experiment: Antimicrobial activity against Candida glabrata isolate 49 after 48 hrs by microdilution broth method; assay type: functional; how it was run: as §1
Nakaseomyces glabratus [19] = experiment: Antimicrobial activity against Candida glabrata isolate 32 after 48 hrs by microdilution broth method; assay type: functional; details: isolate 32, 48 h; how it was run: as §1
Candida parapsilosis [20] = experiment: Antimicrobial activity against Candida parapsilosis isolate 44 after 48 hrs by microdilution broth method; assay type: functional; details: Lodderomyces parapsilosis, isolate 44, 48 h; how it was run: as §1
Escherichia coli = experiment: Antimicrobial activity against Escherichia coli isolate after 24 hrs by microdilution broth method
Candida parapsilosis [21] = experiment: Antimicrobial activity against Candida parapsilosis isolate 19 after 48 hrs by microdilution broth method; assay type: functional; details: Lodderomyces parapsilosis, isolate 19, 48 h; how it was run: as §1
Pseudomonas aeruginosa [22] = experiment: Antimicrobial activity against Pseudomonas aeruginosa isolate 2 after 24 hrs by microdilution broth method; details: isolate 2, 24 h
[23] = test system: Cryptococcus deneoformans; experiment: Antimicrobial activity against Cryptococcus neoformans var. neoformans isolate 27 after 48 hrs by microdilution broth method; assay type: functional; details: isolate 27, 48 h; how it was run: as §1
Pichia kudriavzevii [24] = experiment: Antimicrobial activity against Candida krusei isolate 48 after 48 hrs by microdilution broth method; assay type: functional
[25] = test system: Cryptococcus deneoformans; experiment: Antimicrobial activity against Cryptococcus neoformans var. neoformans isolate 14 after 48 hrs by microdilution broth method; assay type: functional; details: isolate 14, 48 h; how it was run: as §1
Pichia kudriavzevii [26] = experiment: Antimicrobial activity against Candida krusei isolate 43 after 48 hrs by microdilution broth method; assay type: functional
[27] = test system: Cryptococcus deneoformans; experiment: Antimicrobial activity against Cryptococcus neoformans var. neoformans isolate 30 after 48 hrs by microdilution broth method; assay type: functional; details: isolate 30, 48 h; how it was run: as §1

Row | SMILES | MIC (Candida albicans [1]) | MIC (Candida parapsilosis [2]) | MIC (Candida tropicalis [3]) | MIC (Candida tropicalis [4]) | MIC (Candida parapsilosis [5]) | MIC (Candida albicans [6]) | MIC (Pichia kudriavzevii [7]) | MIC (Nakaseomyces glabratus [8]) | MIC (Candida tropicalis [9]) | MIC (Proteus mirabilis) | MIC (Candida albicans [10]) | MIC (Staphylococcus aureus [11]) | MIC (Candida albicans [12]) | MIC (Pichia kudriavzevii [13]) | MIC (Staphylococcus aureus [14]) | MIC [15] | MIC (Pseudomonas aeruginosa [16]) | MIC (Nakaseomyces glabratus [17]) | MIC (Nakaseomyces glabratus [18]) | MIC (Nakaseomyces glabratus [19]) | other results
1 | Cc1cc(-c2nn(C)c(C)c2/[N+]([O-])=N/C#N)nn1C | > 128 µg/mL | > 128 µg/mL | > 128 µg/mL | > 128 µg/mL | > 128 µg/mL | > 128 µg/mL | > 128 µg/mL | > 128 µg/mL | > 128 µg/mL | > 128 µg/mL | 64 µg/mL (≈ 247 µM) | 32 µg/mL (≈ 123 µM) | > 128 µg/mL | > 128 µg/mL | 32 µg/mL (≈ 123 µM) | 16 µg/mL (≈ 61.7 µM) | > 128 µg/mL | > 128 µg/mL | > 128 µg/mL | > 128 µg/mL | MIC (Candida parapsilosis [20]): > 128 µg/mL; MIC (Escherichia coli): > 128 µg/mL; MIC (Candida parapsilosis [21]): > 128 µg/mL; MIC (Pseudomonas aeruginosa [22]): > 128 µg/mL; MIC [23]: 16 µg/mL (≈ 61.7 µM); MIC (Pichia kudriavzevii [24]): > 128 µg/mL; MIC [25]: 16 µg/mL (≈ 61.7 µM); MIC (Pichia kudriavzevii [26]): > 128 µg/mL; MIC [27]: 16 µg/mL (≈ 61.7 µM)
2 | Cc1cc(-c2nn(C)c(C)c2/[N+]([O-])=N/C#N)on1 | 64 µg/mL (≈ 260 µM) | 128 µg/mL (≈ 520 µM) | > 128 µg/mL | 128 µg/mL (≈ 520 µM) | 128 µg/mL (≈ 520 µM) | 128 µg/mL (≈ 520 µM) | 32 µg/mL (≈ 130 µM) | 128 µg/mL (≈ 520 µM) | 128 µg/mL (≈ 520 µM) | > 128 µg/mL | 128 µg/mL (≈ 520 µM) | 4 µg/mL (≈ 16.2 µM) | 128 µg/mL (≈ 520 µM) | 64 µg/mL (≈ 260 µM) | 2 µg/mL (≈ 8.12 µM) | 2 µg/mL (≈ 8.12 µM) | > 128 µg/mL | 128 µg/mL (≈ 520 µM) | 128 µg/mL (≈ 520 µM) | 32 µg/mL (≈ 130 µM) | MIC (Candida parapsilosis [20]): 128 µg/mL (≈ 520 µM); MIC (Escherichia coli): > 128 µg/mL; MIC (Candida parapsilosis [21]): 128 µg/mL (≈ 520 µM); MIC (Pseudomonas aeruginosa [22]): > 128 µg/mL; MIC [23]: 2 µg/mL (≈ 8.12 µM); MIC (Pichia kudriavzevii [24]): 64 µg/mL (≈ 260 µM); MIC [25]: 2 µg/mL (≈ 8.12 µM); MIC (Pichia kudriavzevii [26]): 32 µg/mL (≈ 130 µM); MIC [27]: 2 µg/mL (≈ 8.12 µM)
3 | Cc1c(/[N+]([O-])=N/C#N)c(-c2cccs2)nn1C | 0.5 µg/mL (≈ 2.02 µM) | 16 µg/mL (≈ 64.7 µM) | 16 µg/mL (≈ 64.7 µM) | 8 µg/mL (≈ 32.4 µM) | 8 µg/mL (≈ 32.4 µM) | 1 µg/mL (≈ 4.04 µM) | 0.5 µg/mL (≈ 2.02 µM) | 0.25 µg/mL (≈ 1.01 µM) | 8 µg/mL (≈ 32.4 µM) | > 128 µg/mL | 1 µg/mL (≈ 4.04 µM) | 8 µg/mL (≈ 32.4 µM) | 1 µg/mL (≈ 4.04 µM) | 0.5 µg/mL (≈ 2.02 µM) | 4 µg/mL (≈ 16.2 µM) | 2 µg/mL (≈ 8.09 µM) | > 128 µg/mL | 0.25 µg/mL (≈ 1.01 µM) | 0.25 µg/mL (≈ 1.01 µM) | 0.25 µg/mL (≈ 1.01 µM) | MIC (Candida parapsilosis [20]): 8 µg/mL (≈ 32.4 µM); MIC (Escherichia coli): > 128 µg/mL; MIC (Candida parapsilosis [21]): 16 µg/mL (≈ 64.7 µM); MIC (Pseudomonas aeruginosa [22]): > 128 µg/mL; MIC [23]: 2 µg/mL (≈ 8.09 µM); MIC (Pichia kudriavzevii [24]): 0.5 µg/mL (≈ 2.02 µM); MIC [25]: 2 µg/mL (≈ 8.09 µM); MIC (Pichia kudriavzevii [26]): 1 µg/mL (≈ 4.04 µM); MIC [27]: 2 µg/mL (≈ 8.09 µM)
4 | Cc1c(/[N+]([O-])=N/C#N)c(-c2ccccn2)nn1C | 16 µg/mL (≈ 66 µM) | 128 µg/mL (≈ 528 µM) | 128 µg/mL (≈ 528 µM) | 128 µg/mL (≈ 528 µM) | 128 µg/mL (≈ 528 µM) | 128 µg/mL (≈ 528 µM) | 16 µg/mL (≈ 66 µM) | 64 µg/mL (≈ 264 µM) | 128 µg/mL (≈ 528 µM) | > 128 µg/mL | 64 µg/mL (≈ 264 µM) | 64 µg/mL (≈ 264 µM) | 128 µg/mL (≈ 528 µM) | 16 µg/mL (≈ 66 µM) | 32 µg/mL (≈ 132 µM) | 8 µg/mL (≈ 33 µM) | > 128 µg/mL | 64 µg/mL (≈ 264 µM) | 128 µg/mL (≈ 528 µM) | 4 µg/mL (≈ 16.5 µM) | MIC (Candida parapsilosis [20]): 128 µg/mL (≈ 528 µM); MIC (Escherichia coli): > 128 µg/mL; MIC (Candida parapsilosis [21]): 128 µg/mL (≈ 528 µM); MIC (Pseudomonas aeruginosa [22]): > 128 µg/mL; MIC [23]: 16 µg/mL (≈ 66 µM); MIC (Pichia kudriavzevii [24]): 8 µg/mL (≈ 33 µM); MIC [25]: 16 µg/mL (≈ 66 µM); MIC (Pichia kudriavzevii [26]): 16 µg/mL (≈ 66 µM); MIC [27]: 8 µg/mL (≈ 33 µM)
5 | Cc1cc(-c2nn(C)c(C)c2/[N+]([O-])=N/C#N)no1 | 128 µg/mL (≈ 520 µM) | 128 µg/mL (≈ 520 µM) | > 128 µg/mL | > 128 µg/mL | 128 µg/mL (≈ 520 µM) | > 128 µg/mL | 64 µg/mL (≈ 260 µM) | 128 µg/mL (≈ 520 µM) | > 128 µg/mL | > 128 µg/mL | 128 µg/mL (≈ 520 µM) | 16 µg/mL (≈ 65 µM) | > 128 µg/mL | 128 µg/mL (≈ 520 µM) | 8 µg/mL (≈ 32.5 µM) | 8 µg/mL (≈ 32.5 µM) | > 128 µg/mL | 128 µg/mL (≈ 520 µM) | 128 µg/mL (≈ 520 µM) | 64 µg/mL (≈ 260 µM) | MIC (Candida parapsilosis [20]): 128 µg/mL (≈ 520 µM); MIC (Escherichia coli): > 128 µg/mL; MIC (Candida parapsilosis [21]): 128 µg/mL (≈ 520 µM); MIC (Pseudomonas aeruginosa [22]): > 128 µg/mL; MIC [23]: 4 µg/mL (≈ 16.2 µM); MIC (Pichia kudriavzevii [24]): 128 µg/mL (≈ 520 µM); MIC [25]: 4 µg/mL (≈ 16.2 µM); MIC (Pichia kudriavzevii [26]): 64 µg/mL (≈ 260 µM); MIC [27]: 8 µg/mL (≈ 32.5 µM)
